Experimental data taken from ChEMBL document CHEMBL2417427, “High analgesic and anti-inflammatory in vivo activities of six new hybrids NSAIAs tetrahydropyran derivatives” (Bioorg Med Chem, 2013).
Activity calls are given as the source filed them. The calls are words filed in the database; no cut-off is given here.

Columns and labels:
Mus musculus [1] = assay: Antinociceptive activity in po dosed Albino-Swiss mouse assessed as acetic acid-induced abdominal writhing compound administered 30 mins prior challenge measured over 30 mins post acetic acid challenge; format: functional; conditions: Abdomen
In short: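 Mice were dosed orally at 1, 5 and 10 mg/kg as a suspension in 5% ethyl acetate vehicle (5 mL/kg). Acetic acid 1.2% (v/v) was then given ip, and writhes (abdominal contraction, body stretching, hind-limb extension) were counted for 30 min from injection. n = 6 per group. ED50 (µmol/kg) was obtained by sigmoidal dose-response nonlinear regression.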

[2] = Acute toxicity in po dosed Albino-Swiss mouse assessed as disorientation administered as single dose measured after 5 hrs until day 14; format: organism-based; conditions: in vivo
In short: (§1)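 Oral single dose given as a suspension in 5% ethyl acetate (5 mL/kg), in increasing doses up to 2000 mg/kg, following WHO and OECD guidelines. Animals were observed from 5 h after dosing, then daily until day 14, for disorientation, hyperactivity, piloerection and hyperventilation. LD50 was fitted by nonlinear regression of percent deaths versus dose. n = 6 per group.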

[3] = Acute toxicity in po dosed Albino-Swiss mouse assessed as piloerection administered as single dose measured after 5 hrs until day 14; format: organism-based; conditions: in vivo; in short: as §1
[4] = Acute toxicity in po dosed Albino-Swiss mouse assessed as hyperventilation administered as single dose measured after 5 hrs until day 14; format: organism-based; conditions: in vivo; in short: as §1
[5] = Acute toxicity in po dosed Albino-Swiss mouse assessed as hyperactivity administered as single dose measured after 5 hrs until day 14; format: organism-based; conditions: in vivo; in short: as §1
Mus musculus [6] = assay: Antinociceptive activity in Albino-Swiss mouse assessed as increase in thermal-stimulus induced tail flick latency at 10 mg/kg, po measured over 20 to 120 mins; format: functional, organism-based; set-up: dose 10 mg/kg
In short: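 Mice, 6 per group, dosed orally at 10 mg/kg as a suspension in 5% ethyl acetate vehicle (5 mL/kg). Light intensity set so baseline latency fell at 4–6 s; animals outside this range were excluded. Two pre-dose latencies averaged as baseline, then six readings at 20-min intervals. Reported as percentage increase over baseline per time point, or as AUC (trapezoid rule) over 20–120 min.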

Mus musculus [7] = assay: Toxicity in Albino-Swiss mouse assessed as forced motor activity at 10 mg/kg, po measured after 60 mins by rota-rod test; format: organism-based; set-up: dose 10 mg/kg, route oral; conditions: in vivo, 1 h
In short: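 Mice, 6 per group, trained twice the day before to stay 5 min on a rotating roller at 10 rev/min. Next day given 10 mg/kg p.o. (suspension in 5% ethyl acetate, 5 mL/kg) or vehicle, then placed on the roller 60 min later for 5 min. Read-out was number of falls; mean ± SD, ANOVA with Bonferroni.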

Mus musculus [8] = assay: Toxicity in Albino-Swiss mouse assessed as spontaneous locomotor activity at 10 mg/kg, po measured after 60 mins by open-field test; format: organism-based; set-up: dose 10 mg/kg, route oral; conditions: in vivo, 1 h
In short: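 Oral dosing at 10 mg/kg (5% ethyl acetate suspension, 5 mL/kg) or vehicle, 6 mice per group. At 60 min each mouse was placed alone in a chamber with the floor divided into 50 squares of 5 × 5 cm. Squares walked during 5 min were counted; mean ± SD, ANOVA with Bonferroni.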

Mus musculus [9] = assay: Ratio of diclofenac ED50 to compound ED50 for antinociceptive activity in po dosed Albino-Swiss mouse assessed as acetic acid-induced abdominal writhing compound administered 30 mins prior challenge measured over 30 mins post acetic acid challenge; format: functional, Abdomen

Row | SMILES | ED50 (Mus musculus [1]) [µmol/kg] | LD50 at 5 h [2] [mg/kg] | LD50 at 5 h [3] [mg/kg] | LD50 at 5 h [4] [mg/kg] | LD50 at 5 h [5] [mg/kg] | Activity (Mus musculus [6]) | Activity (Mus musculus [7]) | Activity (Mus musculus [8]) | Ratio ED50 (Mus musculus [9])
1 | COc1ccc2c(c1)c(CC(=O)O)c(C)n2C(=O)c1ccc(Cl)cc1 [INDOMETHACIN] | 72.6 | – | – | – | – | – | – | – | –
2 | CC(=O)Oc1ccccc1C(=O)O [ASPIRIN] | 44.2 | – | – | – | – | – | – | – | –
3 | OC[C@@H]1C[C@H](Cl)C[C@H](c2cccc3ccccc23)O1 (racemic) | 28 | – | – | – | – | – | – | – | –
4 | COc1ccc2c(c1)c(CC(=O)OC[C@@H]1C[C@H](Cl)C[C@H](c3cccc4ccccc34)O1)c(C)n2C(=O)c1ccc(Cl)cc1 (racemic) | 13.8 | > 2000 | > 2000 | > 2000 | > 2000 | Active | Non-toxic | Non-toxic | –
5 | COc1ccc2cc([C@H](C)C(=O)O)ccc2c1 [NAPROXEN] | 21.8 | – | – | – | – | – | – | – | –
6 | CC(=O)Oc1ccccc1C(=O)OC[C@@H]1C[C@H](Cl)C[C@H](c2cccc3ccccc23)O1 (racemic) | 20.4 | > 2000 | > 2000 | > 2000 | > 2000 | Active | Non-toxic | Non-toxic | –
7 | COc1ccc2cc(C(C)C(=O)OC[C@@H]3C[C@H](Cl)C[C@H](c4cccc5ccccc45)O3)ccc2c1 (mixture of isomers) | 4.6 | > 2000 | > 2000 | > 2000 | > 2000 | Active | Non-toxic | Non-toxic | –
8 | O=C(O)Cc1ccccc1Nc1c(Cl)cccc1Cl [DICLOFENAC POTASSIUM] | 32.5 | – | – | – | – | – | – | – | –
9 | CC(C)Cc1ccc(C(C)C(=O)O)cc1 (stereo unspecified) [IBUPROFEN] | 60.3 | – | – | – | – | – | – | – | –
10 | CC(C)Cc1ccc(C(C)C(=O)OC[C@@H]2C[C@H](Cl)C[C@H](c3cccc4ccccc34)O2)cc1 (mixture of isomers) | 10.3 | > 2000 | > 2000 | > 2000 | > 2000 | Active | Non-toxic | Non-toxic | –
11 | CC(C(=O)OC[C@@H]1C[C@H](Cl)C[C@H](c2cccc3ccccc23)O1)c1cccc(C(=O)c2ccccc2)c1 (mixture of isomers) | 14 | > 2000 | > 2000 | > 2000 | > 2000 | Active | Non-toxic | Non-toxic | –
12 | CC(C(=O)O)c1cccc(C(=O)c2ccccc2)c1 (stereo unspecified) [KETOPROFEN] | 46.6 | – | – | – | – | – | – | – | –
13 | O=C(Cc1ccccc1Nc1c(Cl)cccc1Cl)OC[C@@H]1C[C@H](Cl)C[C@H](c2cccc3ccccc23)O1 (racemic) | 3.17 | > 2000 | > 2000 | > 2000 | > 2000 | Active | Non-toxic | Non-toxic | >10
